Test results from the RNAGym collection of RNA variant scans (doi:10.1126/science.aae0568).
Variants at the floor of the assay were thinned out.

B1: tRNA (parent)
chain: GUUCCGUUGGCGUAAUGGUAACGCGUCUCCCUCCUAAGGAGAAGACUGCGGGUUCGAGUCCCGUACGGAACG

Variants of: B1
Assay: yeast fitness relative to wild type (ratio to wild type); higher = fitter; tRNA-Arg(CCU), competitive growth, 37 C, YPD
Method in brief: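 A pool of Saccharomyces cerevisiae strains, each with a tRNA-Arg(CCU) gene variant at the native genomic locus, was competed in YPD at 37°C for 24 hours across six parallel replicates. The variants had been chemically synthesised at a 3% per-site mutation rate over 69 sites, and gene amplicons before and after competition were read by 100-nucleotide paired-end sequencing. Darwinian fitness relative to wild type rested on changes in genotype frequencies. Genotypes required ≥ 100 starting reads, and estimates < 0.5 were set to 0.5.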

Row | Variant | yeast fitness
1 | U7G A14G U59A | 0.542
2 | U7G A21C G48C C55U G56A | ≤ 0.5
3 | U7G A14G U64A | 0.527
4 | U7C U32G C49U | ≤ 0.5
5 | U7G A15G C27A | 0.567
6 | U7G A42U | 0.683
7 | U7G A15C | 0.653
8 | U7G A15U | 0.592
9 | U7C G18C C55G | ≤ 0.5
10 | U7C G23A G56C G68A | ≤ 0.5
11 | U7C G56A A65C | 0.598
12 | U7C G18A G50A U64A | ≤ 0.5
13 | U7C U59A | 0.765
14 | U7C U13C | 0.836
15 | U7G A14U U19A C22U C60G | ≤ 0.5
16 | U7C G18A C31A | 0.541
17 | U7G A36U G63A | 0.532
18 | U7C U19A C31U C49U | 0.678
19 | U7C G41A A42C G50C C66U | 0.548
20 | U7G A14U U19A C22U | ≤ 0.5
21 | U7C U8G C27A A69U | ≤ 0.5

Row | Variant | yeast fitness
22 | U7C U8A C24G U64C | ≤ 0.5
23 | U7G A40C U47A | ≤ 0.5
24 | U7G A15G C33G A69U | ≤ 0.5
25 | U7G A21G U53C A57C A69U | ≤ 0.5
26 | U7C U26C G41C C46A | ≤ 0.5
27 | U7C U35C G52A | ≤ 0.5
28 | U7G A21C G58C | ≤ 0.5
29 | U7G A14G A20G U35G A43G U59A | ≤ 0.5
30 | U7C U16A | 0.812
31 | U7C G25C U47C | 0.622
32 | U7G A15G A21C | ≤ 0.5
33 | U7C G67A A70U | ≤ 0.5
34 | U7C U8A G23A | ≤ 0.5
35 | U7C U64G | 0.809
36 | U7C G51C A57G | ≤ 0.5
37 | U7C U13G C30U | ≤ 0.5
38 | U7C G41A A42C G50C A69C | 0.527
39 | U7G A36U A70U | 0.544
40 | U7C G44A | 0.807
41 | U7G A14G C22U G23A G38A C55A | ≤ 0.5
42 | U7G A15C U16A C33G A37C C49A C61U A70U | ≤ 0.5

Row | Variant | yeast fitness
43 | U7C U16G U28A | ≤ 0.5
44 | U7G A20C A70G | ≤ 0.5
45 | U7C G38A | 0.881
46 | U7C G38C | 0.715
47 | U7G A21C A42U C66U | ≤ 0.5
48 | U7C U26C C31G U35C C46A C66A | ≤ 0.5
49 | U7G A42U U53A | ≤ 0.5
50 | U7C G18C A37G G51C | 0.697
51 | U7G A36U C60U | ≤ 0.5
52 | U7C G41A A42C G50C C55A | ≤ 0.5
53 | U7C G25A G41A A42C G50C A70G | 0.569
54 | U7C U26G A36C G50C | 0.781
55 | U7C U28A G67A | 0.528
56 | U7C U28A | 0.845
57 | U7C U28C | 0.879
58 | U7G A37G C49A | ≤ 0.5
59 | U7C G48A G68U A70C | 0.542
60 | U7G A15C U16A C33G A69C | ≤ 0.5
61 | U7C G25A U59C A69C | ≤ 0.5
62 | U7G A21U | 0.717
63 | U7G A21G | 0.816

Row | Variant | yeast fitness
64 | U7G A21C | 0.588
65 | U7C G68U | 0.674
66 | U7C U47G G68U | ≤ 0.5
67 | U7C U16G G17A C49U C62A | 0.506
68 | U7C G48C A70C | 0.6
69 | U7C G18C G38C C62A | ≤ 0.5
70 | U7C U54C | 0.821
71 | U7C U54G | 0.535
72 | U7G A20G | 0.872
73 | U7G A20C | 0.651
74 | U7G A40U A69C | 0.731
75 | U7G | 0.983
76 | U7C U16G G17A C49U U59C C62A | ≤ 0.5
77 | U7G A40U A43U G44A A45U U53A | 0.61
78 | U7C U16A G41C U54C C66U | ≤ 0.5
79 | U7C U13C C24U C49U | ≤ 0.5
80 | U7G A36C G41A U53C | ≤ 0.5
81 | U7C U47C U64G G68C | ≤ 0.5
82 | U7G A15C A21C U28A G51A C60U C62U | 0.653
83 | U7C U16A C31U A43C | 0.722
84 | U7C U53A | 0.655
